# Measurements as given in ChEMBL document CHEMBL2380260, “Structure-activity relationship of N,N'-disubstituted pyrimidinetriones as Ca(V)1.3 calcium channel-selective antagonists for Parkinson's disease” (J Med Chem, 2013).
# Legend:
# [1] = biological target: Voltage-dependent L-type calcium channel subunit alpha-1C (Oryctolagus cuniculus, UniProt P15381); assay: Antagonist activity at rabbit CaV1.2alpha1C transfected in HEK293 cells by FLIPR assay; type: cell-based
# Summary of the method: (§1)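 HEK293 cells stably expressing the L-type channel (rat CaV1.3 α1D with all alternative splice sites, or rabbit CaV1.2 α1C), each co-expressed with rat β3 and α2δ-1 subunits. Cells plated at 4 × 10⁴ cells/well and cultured in DMEM with 10% FBS for 4 days. Calcium influx read by Fluo-8 no-wash dye fluorescence on FLIPR Tetra. IC50 from triplicate percent-inhibition data fitted to a one-site sigmoidal model.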
# [2] = Selectivity ratio of IC50 for rabbit CaV1.2alpha1C to IC50 for rat CaV1.3alpha1D
# Summary of the method: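 Selectivity is defined as […] the ratio of the CaV1.2 IC50 to the CaV1.3 IC50. Both IC50s come from the Fluo-8 FLIPR calcium influx assay in stably transfected HEK293 cells, each run in triplicate and fitted to a one-site sigmoidal model.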
# [3] = biological target: Voltage-dependent L-type calcium channel subunit alpha-1D (Rattus norvegicus, UniProt P27732); assay: Antagonist activity at rat CaV1.3alpha1D transfected in HEK293 cells by FLIPR assay; type: cell-based; summary of the method: as §1
# Voltage-dependent L-type calcium channel subunit alpha-1D, sequence (P27732 whole entry): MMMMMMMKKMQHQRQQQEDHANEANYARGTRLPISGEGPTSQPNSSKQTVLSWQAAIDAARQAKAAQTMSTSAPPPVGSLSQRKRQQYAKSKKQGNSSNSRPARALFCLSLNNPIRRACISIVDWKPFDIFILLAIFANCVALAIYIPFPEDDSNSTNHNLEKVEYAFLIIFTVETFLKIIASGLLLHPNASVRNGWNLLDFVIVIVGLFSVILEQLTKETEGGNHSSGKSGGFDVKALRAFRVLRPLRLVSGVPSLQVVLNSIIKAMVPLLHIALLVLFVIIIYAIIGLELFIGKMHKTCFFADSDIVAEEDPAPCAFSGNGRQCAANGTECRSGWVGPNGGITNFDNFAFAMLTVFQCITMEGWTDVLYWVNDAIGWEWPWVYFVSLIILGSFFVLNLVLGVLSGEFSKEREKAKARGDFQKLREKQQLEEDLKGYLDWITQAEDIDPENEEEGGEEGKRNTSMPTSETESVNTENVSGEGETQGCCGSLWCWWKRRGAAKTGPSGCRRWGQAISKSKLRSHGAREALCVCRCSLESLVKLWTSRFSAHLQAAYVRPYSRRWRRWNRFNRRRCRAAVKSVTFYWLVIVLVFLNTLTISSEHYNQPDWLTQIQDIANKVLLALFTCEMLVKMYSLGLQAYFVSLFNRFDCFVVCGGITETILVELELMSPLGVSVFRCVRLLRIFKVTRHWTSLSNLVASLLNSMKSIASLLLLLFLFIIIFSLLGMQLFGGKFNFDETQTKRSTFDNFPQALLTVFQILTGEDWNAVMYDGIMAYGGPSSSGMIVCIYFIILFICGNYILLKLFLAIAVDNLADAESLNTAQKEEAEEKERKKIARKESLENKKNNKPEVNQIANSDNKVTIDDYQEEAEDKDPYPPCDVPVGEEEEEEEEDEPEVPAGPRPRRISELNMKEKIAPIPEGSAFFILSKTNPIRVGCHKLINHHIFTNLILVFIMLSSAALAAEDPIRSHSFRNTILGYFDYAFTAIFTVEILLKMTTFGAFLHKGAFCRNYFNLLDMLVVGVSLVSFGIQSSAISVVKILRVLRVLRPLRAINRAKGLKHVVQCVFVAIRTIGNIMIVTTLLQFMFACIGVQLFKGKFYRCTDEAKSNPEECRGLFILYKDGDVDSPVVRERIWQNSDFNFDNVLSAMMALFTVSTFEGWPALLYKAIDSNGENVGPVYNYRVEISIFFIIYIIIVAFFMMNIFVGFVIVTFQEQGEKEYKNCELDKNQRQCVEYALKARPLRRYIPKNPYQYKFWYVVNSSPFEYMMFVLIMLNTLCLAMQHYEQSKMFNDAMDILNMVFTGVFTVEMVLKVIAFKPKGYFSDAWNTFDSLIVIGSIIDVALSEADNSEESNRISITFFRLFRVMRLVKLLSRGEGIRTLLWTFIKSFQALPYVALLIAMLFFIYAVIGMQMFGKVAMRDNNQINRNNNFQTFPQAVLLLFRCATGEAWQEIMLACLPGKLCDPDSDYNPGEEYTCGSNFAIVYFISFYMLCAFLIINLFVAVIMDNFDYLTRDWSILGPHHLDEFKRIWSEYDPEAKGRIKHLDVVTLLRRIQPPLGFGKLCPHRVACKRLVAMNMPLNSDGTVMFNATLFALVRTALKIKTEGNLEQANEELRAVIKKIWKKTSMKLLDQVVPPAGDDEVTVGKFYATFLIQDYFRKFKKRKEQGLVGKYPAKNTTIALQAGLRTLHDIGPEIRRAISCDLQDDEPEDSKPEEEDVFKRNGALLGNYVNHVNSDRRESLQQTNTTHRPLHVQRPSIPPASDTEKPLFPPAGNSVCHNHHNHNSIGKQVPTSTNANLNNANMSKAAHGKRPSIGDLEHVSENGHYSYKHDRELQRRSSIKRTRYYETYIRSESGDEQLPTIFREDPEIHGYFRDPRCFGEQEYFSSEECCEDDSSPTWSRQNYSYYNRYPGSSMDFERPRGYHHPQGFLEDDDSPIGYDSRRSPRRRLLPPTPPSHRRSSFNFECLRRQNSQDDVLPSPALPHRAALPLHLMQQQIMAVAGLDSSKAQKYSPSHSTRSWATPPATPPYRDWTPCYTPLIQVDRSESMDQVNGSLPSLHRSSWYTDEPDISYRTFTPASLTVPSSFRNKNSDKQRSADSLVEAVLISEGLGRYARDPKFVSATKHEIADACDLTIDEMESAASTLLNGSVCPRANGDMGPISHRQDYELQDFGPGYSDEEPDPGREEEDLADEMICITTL
# Voltage-dependent L-type calcium channel subunit alpha-1C, sequence (P15381 whole entry, canonical isoform): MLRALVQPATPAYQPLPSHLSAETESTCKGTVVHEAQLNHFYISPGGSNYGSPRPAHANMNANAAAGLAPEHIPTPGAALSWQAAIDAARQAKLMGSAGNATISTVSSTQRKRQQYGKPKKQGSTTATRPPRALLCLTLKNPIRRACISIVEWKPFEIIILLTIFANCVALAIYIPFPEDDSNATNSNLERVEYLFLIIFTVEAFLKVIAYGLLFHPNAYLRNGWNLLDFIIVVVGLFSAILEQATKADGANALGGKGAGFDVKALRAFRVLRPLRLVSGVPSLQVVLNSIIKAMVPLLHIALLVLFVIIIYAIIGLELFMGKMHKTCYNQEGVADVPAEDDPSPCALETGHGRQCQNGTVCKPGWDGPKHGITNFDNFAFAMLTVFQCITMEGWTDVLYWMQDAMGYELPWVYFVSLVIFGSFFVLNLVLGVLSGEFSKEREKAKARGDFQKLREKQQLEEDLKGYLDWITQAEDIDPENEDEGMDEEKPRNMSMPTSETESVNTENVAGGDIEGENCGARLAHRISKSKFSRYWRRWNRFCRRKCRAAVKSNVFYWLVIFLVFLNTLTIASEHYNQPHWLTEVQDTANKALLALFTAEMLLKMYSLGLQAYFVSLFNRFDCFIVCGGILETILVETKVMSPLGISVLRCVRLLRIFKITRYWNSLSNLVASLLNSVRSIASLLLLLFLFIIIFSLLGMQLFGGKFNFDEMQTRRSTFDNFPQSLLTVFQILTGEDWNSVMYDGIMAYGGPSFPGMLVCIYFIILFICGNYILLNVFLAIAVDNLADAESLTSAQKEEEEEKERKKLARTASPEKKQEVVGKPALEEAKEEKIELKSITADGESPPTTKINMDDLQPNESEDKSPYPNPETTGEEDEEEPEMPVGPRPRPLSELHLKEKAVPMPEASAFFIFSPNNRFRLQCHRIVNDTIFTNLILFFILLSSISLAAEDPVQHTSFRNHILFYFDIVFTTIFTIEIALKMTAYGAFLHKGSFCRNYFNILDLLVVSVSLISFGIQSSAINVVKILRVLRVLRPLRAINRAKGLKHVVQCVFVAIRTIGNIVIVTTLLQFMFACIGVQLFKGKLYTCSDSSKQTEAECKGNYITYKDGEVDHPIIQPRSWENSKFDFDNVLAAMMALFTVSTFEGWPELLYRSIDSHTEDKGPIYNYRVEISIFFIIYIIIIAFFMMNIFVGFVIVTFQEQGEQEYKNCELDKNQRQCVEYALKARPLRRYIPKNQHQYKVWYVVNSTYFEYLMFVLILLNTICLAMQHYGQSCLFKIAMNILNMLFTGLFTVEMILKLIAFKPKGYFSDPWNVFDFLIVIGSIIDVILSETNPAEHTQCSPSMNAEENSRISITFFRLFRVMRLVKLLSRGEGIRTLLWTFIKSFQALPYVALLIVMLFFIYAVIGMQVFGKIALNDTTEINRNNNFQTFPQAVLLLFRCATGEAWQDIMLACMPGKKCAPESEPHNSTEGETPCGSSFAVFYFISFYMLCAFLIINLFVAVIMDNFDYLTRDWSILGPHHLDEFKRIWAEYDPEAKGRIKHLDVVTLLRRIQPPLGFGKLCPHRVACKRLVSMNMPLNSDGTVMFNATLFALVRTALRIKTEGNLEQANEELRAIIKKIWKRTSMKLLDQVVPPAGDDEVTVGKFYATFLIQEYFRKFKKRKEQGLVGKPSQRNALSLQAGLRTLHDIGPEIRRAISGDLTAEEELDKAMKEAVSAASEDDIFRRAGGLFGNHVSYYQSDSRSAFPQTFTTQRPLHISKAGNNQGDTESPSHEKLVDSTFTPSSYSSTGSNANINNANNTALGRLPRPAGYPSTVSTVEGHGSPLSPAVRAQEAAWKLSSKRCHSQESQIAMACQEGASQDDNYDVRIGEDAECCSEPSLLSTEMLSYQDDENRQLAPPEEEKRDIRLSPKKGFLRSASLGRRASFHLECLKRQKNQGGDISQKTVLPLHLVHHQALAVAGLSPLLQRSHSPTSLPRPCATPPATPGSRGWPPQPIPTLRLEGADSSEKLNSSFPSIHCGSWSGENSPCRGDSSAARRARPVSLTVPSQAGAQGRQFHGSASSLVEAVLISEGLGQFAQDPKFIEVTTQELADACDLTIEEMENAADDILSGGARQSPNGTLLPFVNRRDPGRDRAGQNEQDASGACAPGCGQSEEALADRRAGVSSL
Structure (SMILES),IC50 [1] [µM],Ratio IC50 [2],IC50 [3] [µM]
CC1(C)CCC[C@@H]1N1C(=O)CC(=O)N(CCc2cccc(Cl)c2)C1=O,3.5,1.6,2.1
O=C1CC(=O)N(C2CCCC2)C(=O)N1CC(c1ccccc1)c1ccccc1,8.1,1.6,5.2
CC(CN1C(=O)CC(=O)N(C2CC3CCC2C3)C1=O)c1cccc(Cl)c1 (mixture of isomers),5.1,2.1,2.4
O=C1CC(=O)N([C@@H]2C[C@@H]3CC[C@H]2C3)C(=O)N1CCc1ccc(Cl)cc1,54,11,1.9
C[C@@H](C1CCCCC1)N1C(=O)CC(=O)N(CCc2ccc(Cl)cc2)C1=O,> 100,> 12,8.3
C[C@H]1CCC[C@@H]1N1C(=O)CC(=O)N(CCc2cccc(Cl)c2)C1=O (racemic),21,1.8,11
CC(=O)O[C@@H]1CCC[C@@H]1N1C(=O)CC(=O)N(CCc2cccc(Cl)c2)C1=O,23.4,0.6,38.6
C[C@H](C1CCCCC1)N1C(=O)CC(=O)N(CCc2ccc(Cl)cc2)C1=O,> 100,> 12,8.1
O=C1CC(=O)N(C2CCCC2)C(=O)N1CCc1cc(C(F)(F)F)cc(C(F)(F)F)c1,2.6,1.8,1.4
C[C@@H]1CCC[C@@H]1N1C(=O)CC(=O)N(CCc2cccc(Cl)c2)C1=O,13,2.3,5.5
O=C1CC(=O)N(C2CCCC2)C(=O)N1CCCc1ccccc1,21.9,2.9,7.6
O=C1CC(=O)N(C2CC3CCC2C3)C(=O)N1CCc1ccc(Cl)cc1 (mixture of isomers),50,8.9,5.6
CC1(C)CCC[C@H]1N1C(=O)CC(=O)N(CCc2cccc(Cl)c2)C1=O,4.7,1.9,2.5
O=C1CC(=O)N(C2CCCC2)C(=O)N1CCc1ccc(Cl)c(Cl)c1,3.4,2.7,1.2
O=C1CC(=O)N([C@@H]2C[C@@H]3CC[C@H]2C3)C(=O)N1CCc1cccc(Cl)c1,> 100,> 50,2
C[C@H]1CCC[C@H]1N1C(=O)CC(=O)N(CCc2cccc(Cl)c2)C1=O,9.3,1.3,7.3
O=C1CC(=O)N([C@H]2C[C@H]3CC[C@@H]2C3)C(=O)N1CCc1cccc(Cl)c1,> 100,> 29,3.5
CC(C)(CN1C(=O)CC(=O)N(C2CCCC2)C1=O)c1cccc(Cl)c1,12.6,4.9,2.4
COc1ccc([C@@H]2Sc3ccccc3N(CCN(C)C)C(=O)[C@@H]2OC(C)=O)cc1,–,< 2,–
O=C1CC(=O)N(C2CCCC2)C(=O)N1CCc1ccc(OCc2ccccc2)cc1,18.7,0.5,34.1
O=C(OCCc1cccc(F)c1)[C@H]1CC[C@@H](N2C(=O)CC(=O)N(CCc3cccc(Cl)c3)C2=O)C1,6.7,0.7,9.7
